Data from ChEMBL document CHEMBL4680154, “The optimization of xanthine derivatives leading to HBK001 hydrochloride as a potent dual ligand targeting DPP-IV and GPR119” (Eur J Med Chem, 2020).

What was measured:
[1] = Apparent permeability in human Caco-2 cells at 50 uM after 1 hr by UPLC analysis; assay type: ADME, cell-based
Summary of the method: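 Caco-2 cells grown 21 days on Transwell inserts (0.4 µm pores) into monolayers with TEER above 500 Ω×cm² before and after transport. Compound at 50 µM added apically, 1 h at 37 °C. Transported compound quantified by UPLC; Papp = (dQ/dt)/(C0×A).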

[2] = Elimination half-life in Sprague-Dawley rat plasma at 3 mg/kg, iv measured up to 24 hrs; assay type: ADME, organism-based; conditions: read-out: beta t1/2 (converted)
Summary of the method: (§1)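 Male SD rats (180–200 g), three per route, dosed as free base content. Oral formulation in 0.5% carboxymethyl cellulose; intravenous formulation in normal saline. Sampling at 5, 15, 30 min and 1, 1.5, 2, 4, 6, 8, 12, 24 h; plasma kept at -80 °C. Non-compartmental parameters; F = (AUCpo×dose iv)/(AUCiv×dose po).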

[3] = Plasma protein binding in monkey at 5 uM after 5 hrs by LC-MS/MS based equilibrium dialysis method; assay type: ADME, cell-free, Macaca mulatta; conditions: rhesus monkey, read-out: PPB (converted)
Summary of the method: (§2)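 Equilibrium dialysis: compound spiked at 5 μM (1% DMSO) into pre-warmed 37 °C plasma, dialysed against phosphate buffer (1% DMSO) for 5 h at 37 °C with shaking at 100 rpm. Both compartments analysed by LC-MS/MS.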

[4] = Elimination half-life in Sprague-Dawley rat plasma at 30 mg/kg, po measured up to 24 hrs; assay type: ADME, organism-based; conditions: read-out: beta t1/2 (converted); summary of the method: as §1
[5] = Cmax in Sprague-Dawley rat plasma at 30 mg/kg, po measured up to 24 hrs; assay type: ADME, organism-based; set-up: route oral, dose 30 mg/kg, time <=24; summary of the method: as §1
[6] = AUC(0 to t) in Sprague-Dawley rat plasma at 30 mg/kg, po measured up to 24 hrs; assay type: ADME, organism-based; set-up: route oral, dose 30 mg/kg, time <=24; summary of the method: as §1
[7] = Mean residence time (0 to infinity) in Sprague-Dawley rat at 3 mg/kg, iv measured up to 24 hrs; assay type: ADME, organism-based; conditions: in vivo; summary of the method: as §1
[8] = Acute toxicity in po dosed ICR mouse assessed as animal survival administered as single dose and observed for 7 days; assay type: organism-based; conditions: in vivo, time 7 day
Summary of the method: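 Female ICR mice (18 to 21 g), ten animals, given one oral dose of 1.5 g/kg. The number surviving was recorded after 7 days of observation.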

[9] = Plasma protein binding in rat at 5 uM after 5 hrs by LC-MS/MS based equilibrium dialysis method; assay type: ADME, cell-free; conditions: read-out: PPB (converted); summary of the method: as §2
[10] = AUC(0 to t) in Sprague-Dawley rat plasma at 3 mg/kg, iv measured up to 24 hrs; assay type: ADME, organism-based; set-up: route intravenous, dose 3 mg/kg, time <=24; summary of the method: as §1
[11] = Plasma protein binding in human at 5 uM after 5 hrs by LC-MS/MS based equilibrium dialysis method; assay type: ADME, cell-free; conditions: read-out: PPB (converted); summary of the method: as §2
[12] = AUC(0 to infinity) in Sprague-Dawley rat plasma at 3 mg/kg, iv measured up to 24 hrs; assay type: ADME, organism-based; set-up: route intravenous, dose 3 mg/kg, time <=24; summary of the method: as §1
[13] = Genotoxicity in Salmonella typhimurium TA98 incubated for 48 to 72 hrs by mini-Ames test; assay type: toxicity; conditions: salmonella enterica subsp. enterica serovar typhimurium; time 48-72 hrs
Summary of the method: (§3)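 Mini-Ames test with Salmonella typhimurium TA98 and TA100, with 10% S9 mix or PBS, in top agar poured onto minimal agar in 6-well plates. Up to 1000 μg/well; DMSO solvent control. Incubated 37 °C for 48–72 h; revertants counted manually. Called positive at a dose-related increase of at least 2-fold over the solvent control.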

[14] = AUC(0 to infinity) in Sprague-Dawley rat plasma at 30 mg/kg, po measured up to 24 hrs; assay type: ADME, organism-based; set-up: route oral, dose 30 mg/kg, time <=24; summary of the method: as §1
[15] = Genotoxicity in Salmonella typhimurium TA100 incubated for 48 to 72 hrs by mini-Ames test; assay type: toxicity; conditions: salmonella enterica subsp. enterica serovar typhimurium; time 48-72 hrs; summary of the method: as §3
[16] = Cmax in Sprague-Dawley rat plasma at 3 mg/kg, iv measured up to 24 hrs; assay type: ADME, organism-based; set-up: route intravenous, dose 3 mg/kg, time <=24; summary of the method: as §1
[17] = Plasma protein binding in mouse at 5 uM after 5 hrs by LC-MS/MS based equilibrium dialysis method; assay type: ADME, cell-free; conditions: read-out: PPB (converted); summary of the method: as §2
[18] = Plasma protein binding in dog at 5 uM after 5 hrs by LC-MS/MS based equilibrium dialysis method; assay type: ADME, cell-free, Canis lupus familiaris; conditions: read-out: PPB (converted); summary of the method: as §2
[19] = Tmax in Sprague-Dawley rat plasma at 30 mg/kg, po measured up to 24 hrs; assay type: ADME, organism-based; summary of the method: as §1
[20] = Oral bioavailability in Sprague-Dawley rat at 30 mg/kg; assay type: ADME, organism-based; conditions: in vivo; summary of the method: as §1
[21] = Mean residence time (0 to infinity) in Sprague-Dawley rat at 30 mg/kg, po measured up to 24 hrs; assay type: ADME, organism-based; conditions: in vivo; summary of the method: as §1
[22] = molecular target: Voltage-gated inwardly rectifying potassium channel KCNH2 (Homo sapiens, UniProt Q12809); experiment: Inhibition of human ERG expressed in CHO cells by manual patch clamp assay; assay type: cell-based
Chain of Voltage-gated inwardly rectifying potassium channel KCNH2 (Q12809 whole entry): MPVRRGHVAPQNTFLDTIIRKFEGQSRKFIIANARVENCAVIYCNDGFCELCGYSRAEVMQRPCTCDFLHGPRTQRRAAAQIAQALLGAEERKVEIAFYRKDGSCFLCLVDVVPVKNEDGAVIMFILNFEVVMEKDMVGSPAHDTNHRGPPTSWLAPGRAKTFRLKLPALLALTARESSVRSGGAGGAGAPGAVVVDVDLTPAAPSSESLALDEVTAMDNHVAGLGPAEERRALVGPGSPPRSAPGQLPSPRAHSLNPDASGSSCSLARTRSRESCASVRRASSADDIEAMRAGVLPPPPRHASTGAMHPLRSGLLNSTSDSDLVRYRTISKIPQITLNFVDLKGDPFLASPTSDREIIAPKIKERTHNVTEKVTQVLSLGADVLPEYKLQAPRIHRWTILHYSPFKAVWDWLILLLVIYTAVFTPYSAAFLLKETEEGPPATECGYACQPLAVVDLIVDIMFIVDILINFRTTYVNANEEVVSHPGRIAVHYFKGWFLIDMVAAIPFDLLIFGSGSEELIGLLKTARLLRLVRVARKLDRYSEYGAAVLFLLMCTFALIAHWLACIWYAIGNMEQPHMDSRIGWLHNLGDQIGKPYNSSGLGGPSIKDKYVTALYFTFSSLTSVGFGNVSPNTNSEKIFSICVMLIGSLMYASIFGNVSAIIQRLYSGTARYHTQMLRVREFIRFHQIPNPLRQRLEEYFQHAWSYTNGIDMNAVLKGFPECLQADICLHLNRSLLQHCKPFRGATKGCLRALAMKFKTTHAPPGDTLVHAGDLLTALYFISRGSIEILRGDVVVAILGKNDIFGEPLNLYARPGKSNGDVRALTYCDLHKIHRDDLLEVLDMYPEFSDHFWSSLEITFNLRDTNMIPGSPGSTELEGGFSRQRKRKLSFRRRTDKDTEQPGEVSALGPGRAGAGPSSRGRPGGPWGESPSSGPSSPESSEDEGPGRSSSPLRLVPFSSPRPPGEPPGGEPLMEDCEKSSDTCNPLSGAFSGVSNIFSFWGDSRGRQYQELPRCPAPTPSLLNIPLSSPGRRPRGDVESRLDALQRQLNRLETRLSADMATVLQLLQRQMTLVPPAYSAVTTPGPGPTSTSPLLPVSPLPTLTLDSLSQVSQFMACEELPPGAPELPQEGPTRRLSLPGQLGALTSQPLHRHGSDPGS
Summary of the method: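 CHO cells stably expressing hERG, cultured at least 24 h, then recorded by whole-cell voltage-clamp patch clamp.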

[23] = Metabolic stability in mouse liver microsomes assessed as parent compound remaining at 10 micromol/L measured after 30 mins in presence of NADPH generating system by LC-MS/MS analysis; assay type: ADME, Microsome; conditions: dose 10 µmol/L, read-out: Stabilty
Summary of the method: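 Mouse liver microsomes (0.5 mg/mL protein), compound at 10 μmol/L, in Tris-HCl with an NADPH-generating system that starts the reaction. Incubated in duplicate at 37 °C for 30 min; stopped with ice-cold acetonitrile containing internal standard. Supernatant analysed by LC-MS/MS; remaining amount normalised to time zero. Inactivated microsomes served as negative control.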

Vero = experiment: Cytotoxicity against African green monkey Vero cells incubated for 48 hrs by MTT assay; conditions: Chlorocebus sabaeus

## CC#CCn1c(N2CCC[C@@H](N)C2)nc2c1c(=O)n(CCCN1CCN(c3nc(-c4ccccc4)no3)CC1)c(=O)n2C.Cl
[1]
  Papp at 1 h, 50 µM: 19.1 ×10⁻⁶ cm/s
[2]
  half-life: 0.63 h
[3]
  fraction unbound at 5 h, 5 µM: 0.04
[4]
  half-life: 1.08 h
[5]
  Cmax: 226 ng/mL
[6]
  AUC(0-t) at 24 h: 623 ng·h/mL
[7]
  MRT inf: 0.73 h
[8]
  LD50 at 168 h: > 1500 mg/kg
[9]
  fraction unbound at 5 h, 5 µM: 0.039
[10]
  AUC(0-t) at 24 h: 147 ng·h/mL
[11]
  fraction unbound at 5 h, 5 µM: 0.028
[12]
  AUC(0-inf): 167 ng·h/mL
[13]
  Activity: Non-Toxic
[14]
  AUC(0-inf): 656 ng·h/mL
[15]
  Activity: Non-Toxic
[16]
  Cmax: 416 ng/mL
[17]
  fraction unbound at 5 h, 5 µM: 0.015
[18]
  fraction unbound at 5 h, 5 µM: 0.037
[19]
  Tmax: 1.33 h
[20]
  bioavailability: 42.4%
[21]
  MRT inf: 2.22 h
[22]
  IC50: 4.9 µM
[23]
  remaining at 0.5 h, 10 µM: 49.3%
Vero
  IC50: > 64 µg/mL
